A selection: hits, their analogues and other compounds. The true share with any hit is near 0.73%.
cardiac RTF act = cardiac RTF calcium sensitivity activators, primary screen, biochemical, IANBD-TnC fluorescence, EC20 calcium; activation, % at 7.2 µM; Troponin I, cardiac muscle (Homo sapiens) + Troponin T, cardiac muscle (Homo sapiens) + …; hit rate 0.24% among 340,000; AID 493008, 2010; IANBD-labeled TnC RTF fluorescence at EC20 calcium; 0% EC20 calcium, 100% full calcium;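 active = activation above the mean over all tested compounds plus 3 SD, cut at about 30% in these data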;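 also: rise in fluorescence read as greater calcium sensitivity of cardiac thin filaments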
Tn7 DDE FP = inhibitors of Tn7 peptide binding to fibrin DD(E), primary screen, biochemical, fluorescence polarization, human fibrin, Tn7 probe; Fibrinogen beta chain (Homo sapiens), P02675; FP displacement of FITC-Tn7 peptide from fibrin DD(E); 0% = median of compound wells per plate; hit rate 0.13% among 370,000; AID 720508, 2013; inhibition, % at 8.3 µM;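 active = inhibition above the mean of compounds falling within the control limits plus 3 SD of them, cut at about 14% in these data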
Target sequence (P02675 whole entry, looked up): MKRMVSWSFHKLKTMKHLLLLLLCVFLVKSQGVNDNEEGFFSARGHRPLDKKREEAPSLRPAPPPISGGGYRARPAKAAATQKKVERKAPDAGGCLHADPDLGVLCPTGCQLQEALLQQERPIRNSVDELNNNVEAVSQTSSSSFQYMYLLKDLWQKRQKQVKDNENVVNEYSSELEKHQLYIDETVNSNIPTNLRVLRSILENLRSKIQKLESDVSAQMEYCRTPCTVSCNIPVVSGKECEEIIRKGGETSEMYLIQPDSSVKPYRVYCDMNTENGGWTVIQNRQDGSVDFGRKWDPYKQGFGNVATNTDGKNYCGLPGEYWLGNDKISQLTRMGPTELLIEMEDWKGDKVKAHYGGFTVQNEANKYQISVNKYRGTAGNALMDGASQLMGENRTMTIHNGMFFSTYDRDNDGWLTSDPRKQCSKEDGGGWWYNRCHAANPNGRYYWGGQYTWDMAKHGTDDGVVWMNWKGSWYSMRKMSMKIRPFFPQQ
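System: human fibrin DD(E); quantity: Fibrin-DD(E) at 2 µM final; also added: fluorescent Tn7 probe at 0.1 µM; compound dosing: single nominal test concentration of 8.3 µM per compound; schedule: 10 min preincubation, 3 h with tracer, room temperature; detection: fluorescence polarization of the labelled Tn7 tracer; repeats: one replicate per compound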
Tn6 DDE FP = inhibitors of Tn6 peptide binding to fibrin DD(E), primary screen, biochemical, fluorescence polarization, human fibrin, Tn6 probe | inhibition, % at 8.3 µM | hit rate 0.21% among 370,000 | Fibrin DD(E) TRITC-Tn6 fluorescence polarization displacement | AID 720509, 2013;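 active = inhibition above a per-campaign cutoff: mean of compounds within control limits plus 3 SD, cut at about 15% in these data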
Keap1 Nrf2 FP = Keap1-Nrf2 protein-protein interaction inhibitors, primary screen, biochemical, fluorescence polarization, single point; Kelch-like ECH-associated protein 1 (Homo sapiens), Q14145; Keap1 Kelch-Nrf2 peptide fluorescence polarization, 1536-well; inhibition, % at 9.4 µM; hit rate 0.15% among 340,000; AID 504523, 2011; in the data active = inhibition above about 12%;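 also: human Keap1 Kelch domain with fluorescein labeled Nrf2 9mer peptide probe; higher means more block of Keap1 binding to Nrf2 peptide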
Cardiac RTF inh = cardiac RTF calcium sensitivity inhibitors, primary screen, biochemical, IANBD-TnC fluorescence, EC70 calcium; hit rate 0.12% among 340,000; AID 493244, 2011; inhibition, % at 7.15 µM; Troponin I, cardiac muscle (Homo sapiens) + Troponin T, cardiac muscle (Homo sapiens) + …; IANBD-labeled cardiac RTF, Ca2+ fluorescence;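 active = inhibition above the mean inhibition of all tested compounds plus 3 SD, cut at about 17% in these data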;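 also: assay run at fixed EC70 calcium of 1.6 mM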
LANA DNA inh = inhibitors of KSHV C-LANA binding to DNA, primary screen, biochemical, fluorescence polarization, FAM-LBS DNA, MBP-C-LANA, single point; Kaposi's sarcoma herpesvirus LANA C-terminal domain (residues 932-1162) DNA binding; inhibition, % at 9 µM; hit rate 0.078% among 340,000;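 active = highest replicate inhibition at or above 60% at 9 µM, even if other replicates fall short; inactive = all replicates below 60% inhibition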
Tn7 DDE conf = inhibitors of Tn7 peptide binding to fibrin DD(E), confirmation, biochemical, fluorescence polarization, human fibrin, Tn7 probe. shares compounds with Tn7 DDE FP. FP displacement of TRITC-Tn7 peptide from DD(E); 0% set at plate's compound-well median. inhibition, % at 8.3 µM. hit rate 5% among 460. AID 720628, 2013;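 active = inhibition above the campaign cutoff, the mean of compounds within control limits plus 3 SD, cut at about 14% in these data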;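 also: displacers lower polarization since freed probe rises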
Tn7 DDE ctr = counter-screen for inhibitors of Tn7 peptide binding to fibrin DD(E); shares compounds with Tn7 DDE FP; TRITC-Tn7 probe displacement, fluorescence polarization; inhibition, % at 8.3 µM; hit rate 3% among 460; AID 720633;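 active = inhibition above the cutoff, the mean of compounds lying between the control bounds plus 3 SD of those compounds, cut at about 17% in these data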
Each line names hits and unclear results; the compound was inactive in the other large screens (follow-up assays come after a bar, where shown).

O=C(c1cccc(F)c1)N1CCCC(c2nc(-c3cccs3)no2)C1 (centres undefined)	Tn7 DDE FP 15 (no result: cardiac RTF act, Keap1 Nrf2 FP, Cardiac RTF inh, LANA DNA inh) | Tn7 DDE conf inactive | Tn7 DDE ctr inactive
CCC1=Nc2cc(C(=O)O)ccc2Sc2ccc(Cl)cc21	Tn7 DDE FP 15 | Tn7 DDE conf inactive | Tn7 DDE ctr inactive
CCCCC(CC)CO (centres undefined)	none
NS(=O)(=O)c1ccc(N/N=C/c2cn(-c3ccccc3)nc2-c2cccs2)cc1	Tn7 DDE FP 14 | Tn7 DDE conf inactive | Tn7 DDE ctr inactive
CCc1cc2c(nc1CC)CCCN2Cc1ccccc1C(F)(F)F	none (no result: cardiac RTF act, Keap1 Nrf2 FP, Cardiac RTF inh, LANA DNA inh)
CC1(C)C=Cc2ccc(O)c(C(=O)/C=C/c3ccccc3)c2O1	none (no result: cardiac RTF act, Keap1 Nrf2 FP, Cardiac RTF inh, LANA DNA inh)
CC(NCc1ccco1)C(=O)N1CCN(c2ccc(F)cc2)CC1 (centres undefined)	none (no result: cardiac RTF act, Keap1 Nrf2 FP, Cardiac RTF inh, LANA DNA inh)
COC(=O)[C@]12C[C@H](CC(=O)NCc3cccs3)C(=O)N(Cc3ccco3)C1=C[C@H](C(C)C)O[C@@H]2C1CC1	none (no result: cardiac RTF act, Keap1 Nrf2 FP, Cardiac RTF inh, LANA DNA inh)
C=CCNC(=O)CN(CCc1ccccc1)S(=O)(=O)c1ccccc1	Tn7 DDE FP 16 | Tn7 DDE conf inactive | Tn7 DDE ctr inactive
Cc1ccccc1-n1c(=O)cc(N2CCc3ccccc32)[nH]c1=O	none
N#CC1=C(N)SC(N)=C(C#N)C1c1c(Cl)cccc1Cl	none
O=C(NCCCC1CCCC1)C1CCC(=O)N(Cc2ccc(Cl)cc2)C1 (centres undefined)	Tn7 DDE FP 14 | Tn7 DDE conf inactive | Tn7 DDE ctr inactive
Cc1ccc(C(NC(=O)N2CCCCC2)=C(Cl)Cl)cc1F	Tn7 DDE FP 15 | Tn7 DDE conf inactive | Tn7 DDE ctr inactive
CC(C)[C@H](NC(=O)c1ccco1)C(=O)N1CCC[C@H]1C(=O)NCc1ccccc1	none (no result: cardiac RTF act, Keap1 Nrf2 FP, Cardiac RTF inh, LANA DNA inh)
CCCCn1c(N)c(N(CCOC)C(=O)C2CCN(S(=O)(=O)c3ccc(F)cc3)CC2)c(=O)[nH]c1=O	Tn7 DDE FP 17 | Tn7 DDE conf inactive | Tn7 DDE ctr inactive
CC(C)CCOc1ccc(C(=O)NCC(c2cccs2)N2CCOCC2)cc1 (centres undefined)	Tn7 DDE FP 15 | Tn7 DDE conf inactive | Tn7 DDE ctr inactive
Cn1ccc2c(/C=C/c3ccc(F)cc3)cc3c(c21)C1CCC3O1 (centres undefined)	none (no result: cardiac RTF act, Keap1 Nrf2 FP, Cardiac RTF inh, LANA DNA inh)
C#CCN1CC(COc2ccccc2)Oc2cccc(Oc3ccc(OC)cc3)c2S1(=O)=O (centres undefined)	Tn7 DDE FP 14 (no result: cardiac RTF act, Keap1 Nrf2 FP, Cardiac RTF inh, LANA DNA inh) | Tn7 DDE conf inactive | Tn7 DDE ctr inactive
O=C(C1CCN(S(=O)(=O)c2cccc([N+](=O)[O-])c2)CC1)N1CCOCC1	Tn7 DDE FP 14 | Tn7 DDE conf inactive | Tn7 DDE ctr inactive
CC(C)(C)c1ccc(S(=O)(=O)N2CCCC(C(=O)NCc3cccs3)C2)cc1 (centres undefined)	none (no result: cardiac RTF act, Keap1 Nrf2 FP, Cardiac RTF inh, LANA DNA inh)
CC(C)c1ccccc1NC(=O)CSc1n[nH]c(=O)n1C1CC1	Tn7 DDE FP 14 | Tn7 DDE conf inactive | Tn7 DDE ctr inactive
O=C1CCCc2cc3c(cc21)CC1(C3)Cc2cc3c(cc2C1)C(=O)CCC3	Tn7 DDE FP 14 | Tn7 DDE conf inactive | Tn7 DDE ctr inactive
N#CC1=C2C=Cc3ccccc3N2CCCC1=O	Tn7 DDE FP 16 | Tn7 DDE conf inactive | Tn7 DDE ctr inactive
CC1(C(=O)NCc2ccccc2)CN(S(C)(=O)=O)CC(=O)N1Cc1cccs1 (centres undefined)	none (no result: cardiac RTF act, Keap1 Nrf2 FP, Cardiac RTF inh, LANA DNA inh)
S=C(Nc1ccccc1)OC1CCC12CCC(c1ccccc1)CC2 (centres undefined)	none (no result: cardiac RTF act, Keap1 Nrf2 FP, Cardiac RTF inh, LANA DNA inh)
C=CCNS(=O)(=O)c1ccc(OCC(=O)OC)cc1	Tn7 DDE FP 16 | Tn7 DDE conf inactive | Tn7 DDE ctr inactive
CCC1=Nc2cc(C(=O)N3CCCCC3)ccc2Sc2ccc(C)cc21	none
CCOc1ccccc1C1C(C#N)=C(N)Oc2n[nH]c(CC)c21 (centres undefined)	none
O=C(CN1CCN(c2ccccn2)CC1)N(c1ccccc1)c1ccc2ccccc2c1	Tn7 DDE FP 15 | Tn7 DDE conf inactive | Tn7 DDE ctr inactive
COc1cccc(C(=O)N/N=c2/oc3ccccc3cc2C(N)=O)c1	Tn7 DDE FP 14 | Tn7 DDE conf inactive | Tn7 DDE ctr inactive
CCN(CC)S(=O)(=O)c1cccc(-c2nnc(SCc3ncc(-c4ccccc4)o3)n2C)c1	Tn7 DDE FP 15 | Tn7 DDE conf inactive | Tn7 DDE ctr inactive
COC(=O)c1ccc(CN2C(=O)[C@]3(OCCC=C[C@H]3C)c3cc(OC)ccc32)cc1	none (no result: cardiac RTF act, Keap1 Nrf2 FP, Cardiac RTF inh, LANA DNA inh)
CN(NC(=O)CN1C(=O)c2ccccc2C1=O)C1=NS(=O)(=O)c2ccccc21	none
COCCNC(=O)CSc1nc2ccc(N3CCOCC3)cc2c(=O)n1Cc1ccc(OC)cc1	none
COCc1[nH]nc2c1C(c1cccc(C(F)(F)F)c1)N(c1ccc(OC)cc1)C2=O (centres undefined)	none (no result: cardiac RTF act, Keap1 Nrf2 FP, Cardiac RTF inh, LANA DNA inh)
N#CC1=C(N)SC(N)=C(C#N)C1c1ccc([N+](=O)[O-])cc1	none
CCOc1ccc(NS(=O)(=O)c2ccc(C)c(C(=O)NCCCn3ccnc3)c2)cc1	none
COc1ccccc1-c1sc2ccccc2c1C#Cc1ccc(N(C)C)cc1	Tn7 DDE FP 14 | Tn7 DDE conf inactive | Tn7 DDE ctr inactive
